From PubChem
Furin inhibitor: blocks human furin protease activity | 0.061% of 220,000 active | AID 463115 | inhibition, % at 20 µM or 30 µM | purified furin, fluorogenic substrate cleavage; in the data active means inhibition above about 25%
EP2 antag: inhibitors of human EP2 prostaglandin E2 receptor; inhibition, % at 25 µM; P43116; C6 glioma cells expressing human EP2, cAMP TR-FRET; cells stimulated with saturating PGE2; 0.52% of 260,000 active;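 active means percent inhibition above 40 after rounding to a whole number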;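 further: rat C6 glioma host cells with rolipram phosphodiesterase inhibitor present; the protocol text gives 20 µM as final concentration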
NR2E3 ag-1: activates human photoreceptor nuclear receptor NR2E3. 0.12% of 320,000 active. inhibition of corepressor binding, % at 4.78 µM. GST-NR2E3/biotin-RetCOR TR-FRET, 1536-well. Q9Y5X4;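 active means percent inhibition above the cutoff of mean plus 3 SD of all tested compounds, set per screening campaign, cut at about 20% in these data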;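 further: 0% = DMSO wells and 100% = biotin wells as full block of FRET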
Target sequence (Q9Y5X4 whole entry, looked up): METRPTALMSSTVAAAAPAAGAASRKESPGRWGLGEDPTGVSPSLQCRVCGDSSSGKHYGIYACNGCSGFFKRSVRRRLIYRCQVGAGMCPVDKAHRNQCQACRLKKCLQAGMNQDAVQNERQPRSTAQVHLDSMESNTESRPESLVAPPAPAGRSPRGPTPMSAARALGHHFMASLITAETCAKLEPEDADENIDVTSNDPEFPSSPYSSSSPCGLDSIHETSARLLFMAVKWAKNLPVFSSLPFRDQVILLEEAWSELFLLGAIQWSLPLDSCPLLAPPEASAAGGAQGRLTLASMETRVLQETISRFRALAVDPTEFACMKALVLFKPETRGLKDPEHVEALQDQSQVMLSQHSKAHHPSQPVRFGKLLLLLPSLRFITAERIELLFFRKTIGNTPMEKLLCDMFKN
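system = GST-tagged NR2E3 plus biotinylated RetCOR corepressor | input = 1.35 nM GST-NR2E3 | also added = 7 nM biotin-RetCOR | schedule = 5 h incubation at 4 °C | measured by = TR-FRET with europium anti-GST and streptavidin-D2, 340 nm excitation | read-out = percent loss of FRET ratio relative to control wells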
JMJD2C inh: blocks human GASC-1 demethylase activity. GST-JMJD2C(1-420) H3K9me3 demethylation, DELFIA europium. inhibition, % at 2.35 µM. AID 2099. Q9H3R0. 0.069% of 330,000 active;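 active means more than half of a compound's replicate wells show inhibition beyond 50%, single wells judged on their own value; inconclusive means some, but no more than half, of replicates pass 50% inhibition; inactive means no replicate passes 50% inhibition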;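 further: signal counts dimethyl H3K9 product captured on neutravidin plate; 0% = median of DMSO wells and 100% = 0.3 times that DMSO median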
EP2 mod: modulates human prostaglandin E2 receptor EP2 signaling; P43116; induction, % at 25 µM; EP2-expressing cells, cAMP HTRF FRET, PGE2 co-stimulation; 0.83% of 260,000 active; AID 940;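 active means compounds whose cAMP rise, as percent of the full-agonist control response, exceeds 60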;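 further: rat C6 glioma line stably carrying human EP2 under a CMV promoter; the protocol text gives 20 µM as final concentration; 100% = response of wells given 1 µM PGE2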
NR2E3 ag-2: activates human NR2E3 receptor. Q9Y5X4. CHO-S Gal4-NCOR/VP16-NR2E3 two-hybrid, luciferase. inhibition of corepressor binding, % at 3.98 µM. 0.35% of 360,000 active. AID 602229;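 active means inhibition above the mean of all tested compounds plus 3 SD, cut at about 70% in these data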;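 further: 0% = DMSO with NR2E3 transfected cells and 100% = cells lacking NR2E3 construct; higher means lower luciferase signal from less NR2E3 corepressor binding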
EP2 confirm: EP2 receptor cAMP induction, counter-screens negative. shares compounds with EP2 mod. C6 glioma EP2 cells, cAMP HTRF induction; plus low (about EC15) PGE2 agonist. calls only at 20 µM (by protocol). 47% of 1,300 active;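 active means cAMP induction above 50% in the main assay while under 30% in all four parallel counter assays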;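 further: rat C6 glioma cells stably expressing human EP2 receptor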
* = called active by the depositor. A selection: hits, their analogues and other compounds. The true share with any hit is near 1.3%.

`O=C(O)COc1ccc2occ(C(=O)c3ccccc3)c2c1` gave Furin inhibitor -13.8, EP2 antag 6.4, NR2E3 ag-1 0.7, JMJD2C inh -1.8, EP2 mod 66.2*, NR2E3 ag-2 -57.0 and EP2 confirm active.
`c1ccc(-c2nn3c(-c4ccccc4)nnc3s2)cc1` gave Furin inhibitor -12.2, EP2 antag 3.2, NR2E3 ag-1 0.7, JMJD2C inh 3.5, EP2 mod 73.5*, NR2E3 ag-2 3.3 and EP2 confirm active.
`COc1c(-c2coc3cc4c(cc3c2=O)CC(OC(C)=O)C(C)(C)O4)ccc2c1C=CC(C)(C)O2` (stereo unspecified) gave EP2 antag 11.7 and EP2 mod 14.4.
`O=C(O)c1cc2c(s1)-c1ccccc1OC2` gave Furin inhibitor -144.4, EP2 antag 11.6, NR2E3 ag-1 -0.6, JMJD2C inh 7.9, EP2 mod 85.6*, NR2E3 ag-2 -9.2 and EP2 confirm inactive.
COCCCN1C(=O)C(=O)/C(=C(\O)c2ccc(OC)cc2)C1c1cccc2ccccc12 (stereo unspecified) was read as EP2 antag 21.3 and EP2 mod 18.3.
For CCc1cc2cc3c(cc2n2c(=O)n(CC(=O)N4CCOCC4)nc12)OCO3 the results were EP2 mod -13.9.
`Cc1cc2ccc(C)c(C)c2nc1SCC#N` gave Furin inhibitor -20.6, EP2 antag 9.3, NR2E3 ag-1 1.5, JMJD2C inh -26.5, EP2 mod 66.1*, NR2E3 ag-2 24.6 and EP2 confirm active.
Screening O=C1C=Cc2ccccc2/C1=C\c1nc(-c2cccc(F)c2)oc1O returned EP2 antag 13.6 and EP2 mod -32.7.
COc1nc(-c2ccncc2)nc2ccccc12 was read as Furin inhibitor -8.8, EP2 antag 11.9, NR2E3 ag-1 4.1, JMJD2C inh -11.6, EP2 mod 28.1 and NR2E3 ag-2 -4.7.
Screening O=P(c1ccccc1)(c1ccccc1)c1nc(-c2ccccc2)oc1NCc1ccccc1 returned Furin inhibitor -17.4, EP2 antag 9.0, NR2E3 ag-1 -0.6, JMJD2C inh 8.2, EP2 mod 94.3*, NR2E3 ag-2 -11.9 and EP2 confirm active.
For Cc1cc(C)c(C#N)c(Oc2ccccc2Br)n1 the results were Furin inhibitor -31.3, EP2 antag 9.5, NR2E3 ag-1 3.2, JMJD2C inh 6.5, EP2 mod 70.0*, NR2E3 ag-2 -5.3 and EP2 confirm inactive.
`CCn1c(=O)c(C(=O)NCCc2ccccc2)c(O)c2ccccc21` gave Furin inhibitor -22.4, EP2 antag 3.1, NR2E3 ag-1 1.2, JMJD2C inh 5.1, EP2 mod 60.7* and NR2E3 ag-2 -46.3.
O=C(Nc1ccccc1Cl)N1CCSc2ccccc21 was read as Furin inhibitor -7.3, EP2 antag 9.0, NR2E3 ag-1 2.5, JMJD2C inh -2.3, EP2 mod 77.3*, NR2E3 ag-2 -20.9 and EP2 confirm active.
Screening CCN1CCC(O)(C#Cc2ccccc2)CC1 returned NR2E3 ag-1 -2.1, JMJD2C inh inconclusive and NR2E3 ag-2 4.3.
Screening CC(C)CCn1c(O)c(N=NC(=O)c2ccco2)c2ccccc21 returned Furin inhibitor -24.1, EP2 antag 1.0, NR2E3 ag-1 1.3, JMJD2C inh 5.6, EP2 mod 72.7*, NR2E3 ag-2 15.1 and EP2 confirm inactive.
Screening CCC(C)NC(=S)N(CCN(C)C)Cc1cc2cc(C)ccc2[nH]c1=O (stereo unspecified) returned EP2 antag 10.9 and EP2 mod -3.8.
CC(C)c1nnc(SCC(=O)Nc2sc3c(c2C#N)CCCC3)n1C was read as EP2 antag 13.9 and EP2 mod -11.1.
For Cc1ccc(-c2nc(CS(=O)(=O)CC(=O)N3CCc4ccccc4C3)c(C)o2)cc1 the results were Furin inhibitor -22.8, EP2 antag 9.9, NR2E3 ag-1 3.3, JMJD2C inh 3.0, EP2 mod 12.7 and NR2E3 ag-2 36.0.
For COc1ccc(Nc2ncnc3c2cnn3-c2ccccc2)cc1OC the results were Furin inhibitor -19.5, EP2 antag 16.4, NR2E3 ag-1 1.8, JMJD2C inh 12.1, EP2 mod -0.7 and NR2E3 ag-2 -33.7.
Screening Cc1cc(NC(=O)CSc2nc3c(sc4ccccc43)c(=O)n2CCc2ccccc2)n[nH]1 returned Furin inhibitor -18.7, EP2 antag 3.4, NR2E3 ag-1 0.6, JMJD2C inh -19.4, EP2 mod 6.1 and NR2E3 ag-2 5.6.
CCOC(=O)CSc1nnc2n(C3CCCCC3)c(=O)c3c4c(sc3n12)CCCC4 was read as Furin inhibitor -10.3, EP2 antag 6.4, NR2E3 ag-1 -0.6, JMJD2C inh 23.9, EP2 mod 66.4*, NR2E3 ag-2 2.9 and EP2 confirm inactive.
`C=CCC1(C)C(=O)N(c2ccccc2)c2ccccc21` (stereo unspecified) gave Furin inhibitor -2.6, EP2 antag 3.7, NR2E3 ag-1 2.5, JMJD2C inh -3.5, EP2 mod 68.9*, NR2E3 ag-2 17.9 and EP2 confirm inactive.
`COc1cnc(N(C)C)nc1Sc1cccc(Cl)c1` gave Furin inhibitor -21.3, EP2 antag 11.2, NR2E3 ag-1 1.4, JMJD2C inh 18.1, EP2 mod 75.7*, NR2E3 ag-2 -7.4 and EP2 confirm active.
Cn1nnnc1Sc1ncnc2scc(-c3cccc(S(C)(=O)=O)c3)c12 was read as NR2E3 ag-1 4.9, JMJD2C inh 13.5 and NR2E3 ag-2 -14.5.
For Cc1ccccc1Cn1c(=O)n(CCCC(=O)NCc2ccco2)c(=O)c2sccc21 the results were Furin inhibitor -3.1, EP2 antag 6.0, NR2E3 ag-1 1.8, JMJD2C inh 7.9, EP2 mod -2.5 and NR2E3 ag-2 -6.4.
`Cc1c(C(=O)NCc2cccc([N+](=O)[O-])c2)sc(=O)n1Cc1ccccc1F` gave NR2E3 ag-2 19.2.
CC(=O)c1cc(C(=O)NCCc2nc(-c3ccncc3)n[nH]2)cs1 was read as EP2 antag 2.8 and EP2 mod -17.3.
For CCCCn1c(-c2csc3c2CCCC3)n[nH]c1=S the results were Furin inhibitor -15.6, EP2 antag 1.5, NR2E3 ag-1 3.5, JMJD2C inh -1.2, EP2 mod 54.8 and EP2 confirm inactive.
